Assay results: ChEMBL document CHEMBL3407432, “Fused heterocycles bearing bridgehead nitrogen as potent HIV-1 NNRTIs. Part 3: optimization of [1,2,4]triazolo[1,5-a]pyrimidine core via structure-based and physicochemical property-driven approaches” (Eur J Med Chem, 2015)
Converted amounts (≈) assume the structure as drawn. Where a name gives a salt, the structure may show the parent alone.

Assays:
[1] = tested on: Human immunodeficiency virus 1; assay: Antiviral activity against HIV1 3B infected in human MT4 cells assessed as reduction in virus-induced cytopathic effect after 5 days by MTT assay; type: functional, organism-based; conditions: Human immunodeficiency virus 1, 3B, MT4, 120 h
Procedure, shortened: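 MT-4 cells at 6 × 10⁵ cells/mL infected with HIV-1 IIIB stock at 100-300 CCID50. Test compounds added as serial five-fold dilutions in triplicate wells. Viability of infected cells read spectrophotometrically by MTT 5 days after infection. Values are the mean ± SD of at least two parallel tests.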

[2] = tested on: Human immunodeficiency virus 1; assay: Antiviral activity against HIV1 RES056 expressing reverse transcriptase K103N + Y181C double mutant infected in human MT4 cells assessed as reduction in virus-induced cytopathic effect after 5 days by MTT assay; type: functional, organism-based; conditions: Human immunodeficiency virus 1, RES056, MT4, 120 h
Procedure, shortened: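 MT-4 cells resuspended at 6 × 10⁵ cells/mL, infected with HIV-1 RES056 stock at 100–300 CCID50, compound in serial five-fold dilutions in triplicate wells alongside mock-infected wells. Viability read by MTT after 5 days.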

[3] = Selectivity index, ratio of CC50 for mock-infected human MT4 cells to EC50 for HIV1 3B infected in human MT4 cells; type: toxicity, cell-based; conditions: mock-infected MT4 cells and MT4 cells infected with HIV1 3B, read-out: Ratio CC50/EC50
[4] = Selectivity index, ratio of CC50 for mock-infected human MT4 cells to EC50 for HIV1 RES056 expressing reverse transcriptase K103N + Y181C double mutant; type: toxicity, cell-based; conditions: read-out: Ratio CC50/EC50
[5] = Solubility in water at pH 7.0 after 2 hrs by HPLC-UV method; type: physicochemical
Procedure, shortened: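 DMSO stock spiked into purified water to 1% final DMSO. Shaken 2 h at 3000 rpm at room temperature, left 1 h, then filtered through a 0.22 membrane. Filtrate quantified by HPLC-UV on a C18 column (150 × 4.6 mm) with MeOH/water 85/15 at 1.0 mL/min. Measured at pH 7, in duplicate.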

[6] = molecular target: Human immunodeficiency virus type 1 reverse transcriptase (Human immunodeficiency virus 1, UniProt Q72547); assay: Inhibition of HIV1 reverse transcriptase assessed as reduction in biotin-labeled dUTP incorporation into DNA after 1 hr using poly(A) x oligo(dT)15 template/primer hybrid, digoxigenin and biotin-labeled nucleotides
Procedure, shortened: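 Recombinant HIV-1 RT, colorimetric ELISA kit. Poly(A)·oligo(dT)15 template/primer with biotin- and DIG-labelled dNTPs in lysis buffer ± inhibitor, 1 h at 37 °C. Serial five-fold dilutions tested. IC50 is the concentration halving labelled dUTP incorporation.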

[7] = Lipophilicity, log P of the compound at pH 7.0 by HPLC method; type: physicochemical; conditions: buffer
Procedure, shortened: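 Log P measured at pH 7 by HPLC, in duplicate.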

Cc1cc(C)c(Oc2cc(NC3CCN(CC4CCCCC4)CC3)nc3ncnn23)c(C)c1
EC50 [1]: 245 nM | EC50 [2]: > 13000 nM | selectivity ratio [3]: 50 | selectivity ratio [4]: < 1

Cc1cc(C)c(Oc2cc(NC3CCN(Cc4ccncc4)CC3)nc3ncnn23)c(C)c1
EC50 [1]: 17 nM | EC50 [2]: 6400 nM | selectivity ratio [3]: 2650 | selectivity ratio [4]: 7

Cc1cc(C)c(Oc2cc(NC3CCN(Cc4ccccc4)CC3)nc3ncnn23)c(C)c1
EC50 [1]: 36 nM | EC50 [2]: > 25000 nM | selectivity ratio [3]: 708 | selectivity ratio [4]: < 1

Cc1cc(C)c(Oc2cc(NC3CCN(Cc4ccc(S(C)(=O)=O)cc4)CC3)nc3ncnn23)c(C)c1
solubility at 2 h [5]: 10.3 µg/mL (≈ 19.8 µM) | EC50 [1]: 8.1 nM | EC50 [2]: 13000 nM | selectivity ratio [3]: 2550 | selectivity ratio [4]: 2 | IC50 [6]: 500 nM | logP [7]: 1.91

Cc1cc(C)c(Oc2cc(NC3CCN(Cc4ccc(S(N)(=O)=O)cc4)CC3)nc3ncnn23)c(C)c1
EC50 [1]: 27 nM | EC50 [2]: 22000 nM | selectivity ratio [3]: 1890 | selectivity ratio [4]: 2

COC(=O)c1ccc(CN2CCC(Nc3cc(Oc4c(C)cc(C)cc4C)n4ncnc4n3)CC2)cc1
EC50 [1]: 15 nM | EC50 [2]: > 10000 nM | selectivity ratio [3]: 686 | selectivity ratio [4]: < 1

Cc1cc(C)c(Oc2cc(NC3CCN(Cc4ccc([N+](=O)[O-])cc4)CC3)nc3ncnn23)c(C)c1
EC50 [1]: 35 nM | EC50 [2]: > 18000 nM | selectivity ratio [3]: 522 | selectivity ratio [4]: < 1

Cc1cc(C)c(Oc2cc(NC3CCN(Cc4ccc(C(N)=O)cc4)CC3)nc3ncnn23)c(C)c1
EC50 [1]: 21 nM | EC50 [2]: > 24000 nM | selectivity ratio [3]: 1180 | selectivity ratio [4]: < 1

CC(=O)c1ccc(CN2CCC(Nc3cc(Oc4c(C)cc(C)cc4C)n4ncnc4n3)CC2)cc1
EC50 [1]: 8.7 nM | EC50 [2]: > 18000 nM | selectivity ratio [3]: 2060 | selectivity ratio [4]: < 1

Cc1cc(C)c(Oc2cc(NC3CCN(Cc4ccc(Br)cc4)CC3)nc3ncnn23)c(C)c1
EC50 [1]: 92 nM | EC50 [2]: > 30000 nM | selectivity ratio [3]: 320 | selectivity ratio [4]: < 1

Cc1cc(C)c(Oc2cc(NC3CCN(Cc4cccc(Cl)c4)CC3)nc3ncnn23)c(C)c1
EC50 [1]: 12 nM | EC50 [2]: > 20000 nM | selectivity ratio [3]: 1640 | selectivity ratio [4]: < 1

Cc1cc(C)c(Oc2cc(NC3CCN(Cc4ccc(C#N)cc4)CC3)nc3ncnn23)c(C)c1
EC50 [1]: 20 nM | EC50 [2]: > 14000 nM | selectivity ratio [3]: 689 | selectivity ratio [4]: < 1

Cc1cc(C)c(Oc2cc(NC3CCN(Cc4cccc(C#N)c4)CC3)nc3ncnn23)c(C)c1
EC50 [1]: 19 nM | EC50 [2]: > 25000 nM | selectivity ratio [3]: 1320 | selectivity ratio [4]: < 1

Cc1cc(C)c(Oc2cc(NC3CCN(Cc4ccccc4C#N)CC3)nc3ncnn23)c(C)c1
EC50 [1]: 77 nM | EC50 [2]: > 27000 nM | selectivity ratio [3]: 356 | selectivity ratio [4]: < 1

Cc1cc(C)c(Oc2cc(NC3CCN(Cc4ccc(F)cc4)CC3)nc3ncnn23)c(C)c1
EC50 [1]: 56 nM | EC50 [2]: > 24000 nM | selectivity ratio [3]: 424 | selectivity ratio [4]: < 1

Cc1cc(C)c(Oc2cc(NC3CCN(Cc4cccc(F)c4)CC3)nc3ncnn23)c(C)c1
EC50 [1]: 104 nM | EC50 [2]: ≥ 39000 nM | selectivity ratio [3]: ≥ 238 | selectivity ratio [4]: ≤ 1

Cc1cc(C)c(Oc2cc(NC3CCN(Cc4ccccc4F)CC3)nc3ncnn23)c(C)c1
EC50 [1]: 48 nM | EC50 [2]: > 25000 nM | selectivity ratio [3]: 520 | selectivity ratio [4]: < 1

Cc1ccc(CN2CCC(Nc3cc(Oc4c(C)cc(C)cc4C)n4ncnc4n3)CC2)cc1
EC50 [1]: 72 nM | EC50 [2]: > 49000 nM | selectivity ratio [3]: 679 | selectivity ratio [4]: < 1

Cc1cc(C)c(Oc2cc(NC3CCN(Cc4ccccc4C)CC3)nc3ncnn23)c(C)c1
EC50 [1]: 42 nM | EC50 [2]: > 24000 nM | selectivity ratio [3]: 590 | selectivity ratio [4]: < 1

Cc1cc(C)c(Oc2cc(NC3CCN(Cc4ccc(F)cc4F)CC3)nc3ncnn23)c(C)c1
EC50 [1]: 90 nM | EC50 [2]: > 23000 nM | selectivity ratio [3]: 255 | selectivity ratio [4]: < 1

Cc1cc(C)c(Oc2cc(NC3CCN(Cc4ccc(F)c(F)c4)CC3)nc3ncnn23)c(C)c1
EC50 [1]: 67 nM | EC50 [2]: > 23000 nM | selectivity ratio [3]: 346 | selectivity ratio [4]: < 1

Cc1cc(C)c(Oc2cc(NC3CCN(Cc4cc(F)ccc4F)CC3)nc3ncnn23)c(C)c1
EC50 [1]: 98 nM | EC50 [2]: > 24000 nM | selectivity ratio [3]: 243 | selectivity ratio [4]: < 1

Cc1cc(C)c(Oc2cc(NC3CCN(Cc4c(F)cccc4F)CC3)nc3ncnn23)c(C)c1
EC50 [1]: 439 nM | EC50 [2]: > 25000 nM | selectivity ratio [3]: 57 | selectivity ratio [4]: < 1

COC(=O)c1ccc(NC(=O)CN2CCC(Nc3cc(Oc4c(C)cc(C)cc4C)n4ncnc4n3)CC2)c(Cl)c1
EC50 [1]: 277 nM | EC50 [2]: > 86000 nM | selectivity ratio [3]: 315 | selectivity ratio [4]: < 1

Cc1cc(C)c(Oc2cc(NC3CCN(CC(=O)Nc4ccc(C(=O)O)cc4Br)CC3)nc3ncnn23)c(C)c1
EC50 [1]: 2280 nM | EC50 [2]: > 89000 nM | selectivity ratio [3]: 39 | selectivity ratio [4]: < 1

CC(C)Nc1cccnc1N1CCN(C(=O)c2cc3cc(NS(C)(=O)=O)ccc3[nH]2)CC1 [DELAVIRDINE MESYLATE]
EC50 [1]: 540 nM | EC50 [2]: > 36000 nM | selectivity ratio [3]: > 67 | selectivity ratio [4]: 1

O=c1[nH]cnc2c1ncn2[C@H]1CC[C@@H](CO)O1 [DIDANOSINE]
selectivity ratio [3]: > 9

O=C1Nc2ccc(Cl)cc2[C@@](C#CC2CC2)(C(F)(F)F)O1 [EFAVIRENZ]
EC50 [1]: 6.3 nM

Cc1cc(C#N)cc(C)c1Oc1nc(Nc2ccc(C#N)cc2)nc(N)c1Br [ETRAVIRINE]
solubility at 2 h [5]: < 1 µg/mL | EC50 [1]: 1.8 nM | logP [7]: > 5

Nc1ccn([C@@H]2CS[C@H](CO)O2)c(=O)n1 [LAMIVUDINE]
selectivity ratio [3]: > 39

Cc1ccnc2c1NC(=O)c1cccnc1N2C1CC1 [NEVIRAPINE]
EC50 [2]: ≥ 7600 nM

Cc1cn([C@H]2C[C@H](N=[N+]=[N-])[C@@H](CO)O2)c(=O)[nH]c1=O [ZIDOVUDINE]
EC50 [2]: 10 nM
